≈ marks a conversion by molar mass, not a printed value. Numbered stars: 1 amine (or outer) side, 2 acyl side, 3 side chain; on linkers, the order of the positions; unused ones are H or OH. Bridge positions count the residues as written; N and C are the ends. Square brackets hold non-standard residues; d marks the D form. Peptide text beside a SMILES is read from it. * marks the point of attachment. X1 = O=C1C[C@@H](C(=O)[*:2])N([*:1])C[C@H]1CS[C@@H]1CN2CCC1CC2; NMePhe(4-NMe2) = CN[C@@H](Cc1ccc(N(C)C)cc1)C(=O)O; Picolinoyl(3-OH) = O=C(c1ncccc1O)*; Phg = N[C@H](C(=O)O)c1ccccc1; dAbu = CC[C@@H](N)C(=O)O
Tests used:
Type in all cases: functional
[1] = system: Mycobacteroides abscessus; experiment: Antimicrobial activity against Mycobacterium abscessus isolate MC879 at day 5 preincubated with 0.1 ug/ml for 3 days by broth microdilution method
How it was run: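 To test inducible resistance, cultures were preincubated for 3 days in clarithromycin or erythromycin, within 0.01–1 μg/ml. The period was set so cultures passed at least two generations, judged by turbidity increase. Clarithromycin MIC was then determined by CLSI-conforming broth microdilution and read on the stated day, from day 3 up to 14.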

[2] = system: Mycolicibacterium smegmatis; experiment: Antimicrobial activity against Mycobacterium smegmatis transformed with erm allele Mycobacterium abscessus isolate MC1028 preincubated with 2 ug/ml erythromycin for 20 to 24 hrs by broth microdilution method
[3] = system: Mycobacteroides abscessus; experiment: Antimicrobial activity against Mycobacterium abscessus isolate MC1028 at day 7 by broth microdilution method; details: isolate MC1028, 168 h
How it was run: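 Clarithromycin MIC by CLSI-conforming broth microdilution. Before testing, cultures were preincubated for 3 days, either in medium alone or in clarithromycin or erythromycin (tested range 0.01–1 μg/ml). Preincubation ran for at least two generations, judged by turbidity increase. Plates were read on day 3 and on extended incubation at days 5 to 14.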

[4] = system: Mycolicibacterium smegmatis; experiment: Antimicrobial activity against Mycobacterium smegmatis transformed with erm allele Mycobacterium abscessus isolate MC720 by broth microdilution method
[5] = system: Mycobacteroides abscessus; experiment: Antimicrobial activity against Mycobacterium abscessus isolate MC1028 on day 4 by broth microdilution method; details: isolate MC1028, 96 h
[6] = system: Mycobacteroides abscessus; experiment: Antimicrobial activity against Mycobacterium abscessus isolate MC879 on day 4 by broth microdilution method; details: isolate MC879, 96 h
[7] = system: Mycolicibacterium smegmatis; experiment: Antimicrobial activity against Mycobacterium smegmatis transformed with erm allele Mycobacterium abscessus isolate MC958 by broth microdilution method
[8] = system: Mycolicibacterium smegmatis; experiment: Antimicrobial activity against Mycobacterium smegmatis transformed with erm allele Mycobacterium abscessus isolate MC879 preincubated with 2 ug/ml erythromycin for 20 to 24 hrs by broth microdilution method
[9] = system: Mycolicibacterium smegmatis; experiment: Antimicrobial activity against Mycobacterium smegmatis transformed with erm allele Mycobacterium abscessus isolate MAB30 by broth microdilution method
[10] = system: Mycobacteroides abscessus; experiment: Antimicrobial activity against Mycobacterium abscessus isolate MC879 at day 7 by broth microdilution method; details: isolate MC879, 168 h
How it was run: (§1)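 Clarithromycin MIC by broth microdilution following CLSI guidelines. Organisms were preincubated […], for 3 days before the assay. This allowed at least two generations, judged by the rise in turbidity. The MIC was read at the stated day, with incubation extended from day 3 to as long as 14 days.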

[11] = system: Mycolicibacterium smegmatis; experiment: Antimicrobial activity against Mycobacterium smegmatis transformed with erm allele Mycobacterium abscessus isolate MAB30 preincubated with 2 ug/ml erythromycin for 20 to 24 hrs by broth microdilution method
[12] = system: Mycolicibacterium smegmatis; experiment: Antimicrobial activity against Mycobacterium smegmatis transformed with erm allele Mycobacterium abscessus isolate MC1028 by broth microdilution method
[13] = system: Mycolicibacterium smegmatis; experiment: Antimicrobial activity against Mycobacterium smegmatis transformed with erm allele Mycobacterium abscessus isolate MC1082 preincubated with 2 ug/ml erythromycin for 20 to 24 hrs by broth microdilution method
[14] = system: Mycolicibacterium smegmatis; experiment: Antimicrobial activity against Mycobacterium smegmatis transformed with erm allele Mycobacterium abscessus isolate MC720 preincubated with 2 ug/ml erythromycin for 20 to 24 hrs by broth microdilution method
[15] = system: Mycobacteroides abscessus; experiment: Antimicrobial activity against Mycobacterium abscessus isolate MC958 at day 7 by broth microdilution method; details: isolate MC958, 168 h; how it was run: as §1
[16] = system: Mycolicibacterium smegmatis; experiment: Antimicrobial activity against Mycobacterium smegmatis transformed with erm allele Mycobacterium abscessus isolate MC879 by broth microdilution method
[17] = system: Mycolicibacterium smegmatis; experiment: Antimicrobial activity against Mycobacterium smegmatis transformed with erm allele Mycobacterium abscessus isolate MC958 preincubated with 2 ug/ml erythromycin for 20 to 24 hrs by broth microdilution method
[18] = system: Mycolicibacterium smegmatis; experiment: Antimicrobial activity against Mycobacterium smegmatis transformed with erm allele Mycobacterium abscessus isolate MC719 preincubated with 2 ug/ml erythromycin for 20 to 24 hrs by broth microdilution method
[19] = system: Mycolicibacterium smegmatis; experiment: Antimicrobial activity against Mycobacterium smegmatis transformed with erm allele Mycobacterium abscessus isolate MC719 by broth microdilution method
[20] = system: Mycolicibacterium smegmatis; experiment: Antimicrobial activity against Mycobacterium smegmatis transformed with erm allele Mycobacterium abscessus isolate MC1082 by broth microdilution method
[21] = system: Mycolicibacterium smegmatis; experiment: Antimicrobial activity against Mycobacterium smegmatis transformed with erm allele Mycobacterium abscessus isolate MC879-2 by broth microdilution method
[22] = system: Mycolicibacterium smegmatis; experiment: Antimicrobial activity against Mycobacterium smegmatis transformed with erm allele Mycobacterium abscessus isolate MC879-2 preincubated with 2 ug/ml erythromycin for 20 to 24 hrs by broth microdilution method
[23] = system: Mycobacteroides abscessus; experiment: Antimicrobial activity against Mycobacterium abscessus isolate MC958 on day 4 by broth microdilution method; details: isolate MC958, 96 h

| Compound | MIC [1] [µg/mL] | MIC [2] [µg/mL] | MIC [3] [µg/mL] | MIC [4] [µg/mL] | MIC [5] [µg/mL] | MIC [6] [µg/mL] | MIC [7] [µg/mL] | MIC [8] [µg/mL] | MIC [9] [µg/mL] | MIC [10] [µg/mL] | MIC [11] [µg/mL] | MIC [12] [µg/mL] | MIC [13] [µg/mL] | MIC [14] [µg/mL] | MIC [15] [µg/mL] | MIC [16] [µg/mL] | MIC [17] [µg/mL] | MIC [18] [µg/mL] | MIC [19] [µg/mL] | MIC [20] [µg/mL] | further results |
| --- | --- | --- | --- | --- | --- | --- | --- | --- | --- | --- | --- | --- | --- | --- | --- | --- | --- | --- | --- | --- | --- |
| CCC[C@@H]1C[C@@H](C(=O)N[C@@H]([C@H]2O[C@H](SC)[C@H](O)[C@@H](O)[C@H]2O)[C@H](C)Cl)N(C)C1 [CLINDAMYCIN] | 64 (≈ 151 µM) | 32 | > 256 | 64 (≈ 151 µM) | 64 (≈ 151 µM) | 64 (≈ 151 µM) | 64 (≈ 151 µM) | > 512 | 32 (≈ 75.3 µM) | > 256 | 32 | 32 (≈ 75.3 µM) | 32 | > 512 | > 256 | 64 (≈ 151 µM) | > 512 | > 512 | 64 (≈ 151 µM) | 32 (≈ 75.3 µM) | – |
| CC[C@H]1OC(=O)[C@H](C)[C@@H](O[C@H]2C[C@@](C)(OC)[C@@H](O)[C@H](C)O2)[C@H](C)[C@@H](O[C@@H]2O[C@H](C)C[C@H](N(C)C)[C@H]2O)[C@](C)(O)C[C@@H](C)C(=O)[C@H](C)[C@@H](O)[C@]1(C)O [ERYTHROMYCIN] | – | 4 | – | 32 (≈ 43.6 µM) | – | – | 32 (≈ 43.6 µM) | > 128 | 4 (≈ 5.45 µM) | – | 4 | 4 (≈ 5.45 µM) | 4 | > 128 | – | 32 (≈ 43.6 µM) | > 128 | > 128 | 32 (≈ 43.6 µM) | 4 (≈ 5.45 µM) | MIC [21]: 32 µg/mL (≈ 43.6 µM); MIC [22]: > 128 µg/mL |
| CC[C@H]1NC(=O)[C@@H](NC(=O)c2ncccc2O)[C@@H](C)OC(=O)[C@H](c2ccccc2)NC(=O)[C@@H]2CC(=O)[C@H](CS[C@@H]3CN4CCC3CC4)CN2C(=O)[C@H](Cc2ccc(N(C)C)cc2)N(C)C(=O)[C@@H]2CCCN2C1=O [QUINUPRISTIN] ({Picolinoyl(3-OH)}-T[dAbu]P[NMePhe(4-NMe2)][X1][Phg]; ester 1-C) | 64 (≈ 62.6 µM) | 128 | > 256 | 128 (≈ 125 µM) | 64 (≈ 62.6 µM) | 64 (≈ 62.6 µM) | 128 (≈ 125 µM) | 128 | 128 (≈ 125 µM) | > 256 | 128 | 128 (≈ 125 µM) | 128 | 128 | > 256 | 128 (≈ 125 µM) | 128 | 128 | 128 (≈ 125 µM) | 128 (≈ 125 µM) | – |
| CC[C@H]1OC(=O)[C@H](C)C(=O)[C@H](C)[C@@H](O[C@@H]2O[C@H](C)C[C@H](N(C)C)[C@H]2O)[C@](C)(OC)C[C@@H](C)C(=O)[C@H](C)[C@H]2N(CCCCn3cnc(-c4cccnc4)c3)C(=O)O[C@]12C [TELITHROMYCIN] | – | 4 | > 128 | 8 (≈ 9.85 µM) | 32 (≈ 39.4 µM) | 32 (≈ 39.4 µM) | 8 (≈ 9.85 µM) | > 128 | 4 (≈ 4.93 µM) | > 128 | 4 | 4 (≈ 4.93 µM) | 4 | > 128 | > 128 | 8 (≈ 9.85 µM) | > 128 | > 128 | 8 (≈ 9.85 µM) | 4 (≈ 4.93 µM) | MIC [23]: 32 µg/mL (≈ 39.4 µM) |

Reference: ChEMBL document CHEMBL1649139, “A novel gene, erm(41), confers inducible macrolide resistance to clinical isolates of Mycobacterium abscessus but is absent from Mycobacterium chelonae” (2009)
